Results from ChEMBL document CHEMBL1144203, “Synthesis and antiviral evaluation of acyclic azanucleosides developed from sulfanilamide as a lead structure” (Bioorg Med Chem, 2008).
Calls of active or inactive are those of the source. The calls are words filed in the database; no cut-off is given here.

Key:
Human alphaherpesvirus 2 = assay: Antiviral activity against HSV2 virus infected in HEL cells assessed as inhibition of virus-induced cytopathic effect at 100 uM by MTS assay; assay type: functional, organism-based
HEL = assay: Cytotoxicity against HEL cells assessed as decrease in cell viability upto 100 uM by MTS assay; assay type: cell-based; conditions: human
Human respirovirus 3 = assay: Antiviral activity against Parainfluenza 3 virus infected in Vero cells assessed as inhibition of virus-induced cytopathic effect at 100 uM by MTS assay; assay type: functional, organism-based
Outline: (§1)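 Vero cell monolayers were infected with the virus in cell-based CPE assays. EC50 is the concentration giving 50% inhibition of virus-induced cytopathic effect, scored visually or by MTS formazan colorimetric cell-viability read-out. The highest concentration tested was 100 μM for most compounds and lower for a few.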

Punta Toro virus = assay: Antiviral activity against Punta Toro virus infected in Vero cells assessed as inhibition of virus-induced cytopathic effect at 100 uM by MTS assay; assay type: functional, organism-based; outline: as §1
Sindbis virus = assay: Antiviral activity against Sindbis virus infected in Vero cells assessed as inhibition of virus-induced cytopathic effect at 100 uM by MTS assay; assay type: functional, organism-based; outline: as §1
[1] = system: Respiratory syncytial virus; assay: Antiviral activity against respiratory syncytial virus infected in HeLa cells assessed as inhibition of virus-induced cytopathic effect at 100 uM by MTS assay; assay type: functional, organism-based
Outline: (§2)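 HeLa cells were infected with the virus, and compounds were tested up to 100 μM. EC50 is the concentration that halves virus-induced cytopathic effect, read by visual CPE scoring or by MTS formazan colorimetric viability measurement.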

Human alphaherpesvirus 1 = assay: Antiviral activity against HSV1 virus infected in HEL cells assessed as inhibition of virus-induced cytopathic effect at 100 uM by MTS assay; assay type: functional, organism-based
Feline coronavirus = assay: Antiviral activity against feline coronavirus infected in CRFK cells assessed as inhibition of virus-induced cytopathic effect at 100 uM by MTS assay; assay type: functional, organism-based
Felid alphaherpesvirus 1 = assay: Antiviral activity against feline herpes virus infected in CRFK cells assessed as inhibition of virus-induced cytopathic effect at 100 uM by MTS assay; assay type: functional, organism-based
[2] = system: Mammalian orthoreovirus 1; assay: Antiviral activity against Reovirus1 infected in Vero cells assessed as inhibition of virus-induced cytopathic effect at 100 uM by MTS assay; assay type: functional, organism-based; outline: as §1
Coxsackievirus B4 [3] = assay: Antiviral activity against Coxsackievirus B4 infected in Vero cells assessed as inhibition of virus-induced cytopathic effect at 100 uM by MTS assay; assay type: functional, organism-based; outline: as §1
[4] = Cytotoxicity against CRFK cells assessed as decrease in cell viability upto 100 uM by MTS assay; assay type: cell-based, Felis catus; conditions: cat
HeLa = assay: Cytotoxicity against human HeLa cells assessed as decrease in cell viability upto 100 uM by MTS assay; assay type: functional, cell-based
Outline: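 Uninfected HeLa host cells were tested up to 100 μM. CC50 is the concentration causing a 50% drop in cell viability by colorimetric formazan-based MTS assay. Alternatively, MCC is the minimal concentration giving microscopically detectable alteration of normal cell morphology.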

Coxsackievirus B4 [5] = assay: Antiviral activity against Coxsackievirus B4 infected in HeLa cells assessed as inhibition of virus-induced cytopathic effect at 100 uM by MTS assay; assay type: functional, organism-based; outline: as §2
MDCK = assay: Cytotoxicity against MDCK cells assessed as decrease in cell viability upto 100 uM by MTS assay; assay type: cell-based, Canis lupus familiaris; conditions: dog

| SMILES | Activity (Human alphaherpesvirus 2) | Activity (HEL) | Activity (Human respirovirus 3) | Activity (Punta Toro virus) | Activity (Sindbis virus) | Activity [1] | Activity (Human alphaherpesvirus 1) | Activity (Feline coronavirus) | Activity (Felid alphaherpesvirus 1) | Activity [2] | Activity (Coxsackievirus B4 [3]) | Activity [4] | Activity (HeLa) | Activity (Coxsackievirus B4 [5]) | Activity (MDCK) |
| --- | --- | --- | --- | --- | --- | --- | --- | --- | --- | --- | --- | --- | --- | --- | --- |
| Cc1cn(CN(CCO)S(=O)(=O)c2ccc(N)cc2)c(=O)[nH]c1=O | inactive | Not Active | inactive | inactive | inactive | inactive | inactive | inactive | inactive | inactive | inactive | Not Active | inactive | inactive | Not Active |
| CC(C)(C)C(=O)OCCN(Cn1cc(F)c(=O)[nH]c1=O)S(=O)(=O)c1ccc(N)cc1 | inactive | Not Active | inactive | inactive | inactive | inactive | inactive | inactive | inactive | inactive | inactive | Not Active | inactive | inactive | Not Active |
| Cc1cn(CN(CCOC(=O)C(C)(C)C)S(=O)(=O)c2cccc([N+](=O)[O-])c2)c(=O)[nH]c1=O | inactive | Not Active | inactive | inactive | inactive | inactive | inactive | inactive | inactive | inactive | inactive | Not Active | inactive | inactive | Not Active |
| Cc1cn(CN(CCOC(=O)C(C)(C)C)S(=O)(=O)c2ccc(N)cc2)c(=O)[nH]c1=O | inactive | Not Active | inactive | inactive | inactive | inactive | inactive | inactive | inactive | inactive | inactive | Not Active | inactive | inactive | Not Active |
| CC(C)(C)C(=O)OCCN(Cn1ccc(=O)[nH]c1=O)S(=O)(=O)c1ccccc1N | inactive | Not Active | inactive | inactive | inactive | inactive | inactive | inactive | inactive | inactive | inactive | Not Active | inactive | inactive | Not Active |
| CC(C)(C)C(=O)OCCN(Cn1cc(F)c(=O)[nH]c1=O)S(=O)(=O)c1cccc(N)c1 | inactive | Not Active | inactive | inactive | inactive | inactive | inactive | inactive | inactive | inactive | inactive | Not Active | inactive | inactive | Not Active |
| CC(C)(C)C(=O)OCCN(Cn1ccc(=O)[nH]c1=O)S(=O)(=O)c1cccc(N)c1 | inactive | Not Active | inactive | inactive | inactive | inactive | inactive | inactive | inactive | inactive | inactive | Not Active | inactive | inactive | Not Active |
| Cc1cn(CN(CCOC(=O)C(C)(C)C)S(=O)(=O)c2ccccc2N)c(=O)[nH]c1=O | inactive | Not Active | inactive | inactive | inactive | inactive | inactive | inactive | inactive | inactive | inactive | Not Active | inactive | inactive | Not Active |
| Cc1cn(CN(CCO)S(=O)(=O)c2ccccc2N)c(=O)[nH]c1=O | inactive | Not Active | inactive | inactive | inactive | inactive | inactive | inactive | inactive | inactive | inactive | Not Active | inactive | inactive | Not Active |
| CC(C)(C)C(=O)OCCN(Cn1ccc(=O)[nH]c1=O)S(=O)(=O)c1ccc(N)cc1 | inactive | Not Active | inactive | inactive | inactive | inactive | inactive | inactive | inactive | inactive | inactive | Not Active | inactive | inactive | Not Active |
| CC(C)(C)C(=O)OCCN(Cn1ccc(=O)[nH]c1=O)S(=O)(=O)c1ccccc1[N+](=O)[O-] | inactive | Not Active | inactive | inactive | inactive | inactive | inactive | inactive | inactive | inactive | inactive | Not Active | inactive | inactive | Not Active |
| CC(=O)Nc1ccc(S(=O)(=O)N(CCOC(=O)C(C)(C)C)Cn2cc(F)c(=O)[nH]c2=O)cc1 | inactive | Not Active | inactive | inactive | inactive | inactive | inactive | inactive | inactive | inactive | inactive | Not Active | inactive | inactive | Not Active |
| CC(C)(C)C(=O)OCCN(Cn1cc(F)c(=O)[nH]c1=O)S(=O)(=O)c1ccccc1N | inactive | Not Active | inactive | inactive | inactive | inactive | inactive | inactive | inactive | inactive | inactive | Not Active | inactive | inactive | Not Active |
| Cc1cn(CN(CCOC(=O)C(C)(C)C)S(=O)(=O)c2cccc(N)c2)c(=O)[nH]c1=O | inactive | Not Active | inactive | inactive | inactive | inactive | inactive | inactive | inactive | inactive | inactive | Not Active | inactive | inactive | Not Active |
